Data: ChEMBL document CHEMBL4152290, “1H-Benzo[d]imidazoles and 3,4-dihydroquinazolin-4-ones: Design, synthesis and antitubercular activity” (Eur J Med Chem, 2018)
≈ marks a conversion by molar mass, not a printed value.

Columns and labels:
Danio rerio [1] = species on record: Danio rerio; assay: Induction of neurological impairment in Zebrafish AB embryos assessed as alteration in locomotor activity by measuring swimming activity at 3 to 20 uM measured at 5 days post fertilization; assay type: organism-based; conditions: in vivo, 120 h
Procedure, shortened: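 Larvae were exposed from 2 hpf in fish water with 1% DMSO. At 5 dpf each larva was placed singly in a well of water or treatment solution. After 1 min acclimation, it was video-tracked for 5 min at 15 positions/s, and distance travelled was scored.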

[2] = test system: Mycobacterium tuberculosis; assay: Antitubercular activity against Mycobacterium tuberculosis H37Rv ATCC 27294 after 7 days by resazurin dye based assay; assay type: functional; conditions: H37Rv ATCC 27294, 168 h
Procedure, shortened: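 Resazurin microtiter MIC in 7H9 with 10% ADC. Two-fold dilutions from 1 mg/mL DMSO stocks span 25.0–0.05, 10.0–0.02 or 0.02–0.0004 µg/mL, with 2.5% DMSO final. Inoculum is bead-declumped culture grown in 7H9/10% OADC/0.05% Tween 80, diluted to OD600 0.006. Plates run 7 days at 37 °C, then 0.01% resazurin for 48 h. MIC is the lowest concentration preventing the blue-to-pink change. Three independent tests.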

[3] = Cytotoxicity against human HepG2 cells assessed as cell viability at 10 ug/ml after 72 hrs by MTT assay (reference value: 100%); assay type: cell-based; conditions: read-out: Activity
Procedure, shortened: (§1)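 Cells were grown in DMEM with 10% heat-inactivated FBS and penicillin-streptomycin, seeded at 2×10^3/well (HepG2, HaCat) or 1×10^3/well (Vero), then left 24 h. Compound was applied at 10 µg/mL final (2% DMSO) for 72 h at 37 °C, 5% CO2. MTT 1 mg/mL was added for 3 h, formazan dissolved in DMSO, and A595 read. Viability is expressed relative to 2% DMSO wells; mean ± SEM, triplicates, three independent experiments.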

[4] = Cytotoxicity against human HaCaT cells assessed as cell viability at 10 ug/ml after 72 hrs by neutral red uptake assay (reference value: 100%); assay type: cell-based; conditions: read-out: Activity
Procedure, shortened: (§2)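 Seeding was 2×10^3/well for HepG2 and HaCat and 1×10^3/well for Vero. After 24 h, cells received 10 µg/mL final (2% DMSO) for 72 h at 37 °C, 5% CO2. They were washed with PBS, given neutral red 25 µg/mL in serum-free medium for 3 h, washed, and extracted 30 min with acetic acid/EtOH/water 1:50:49. A540 was read. Viability is relative to 2% DMSO controls; mean ± SEM, three experiments in triplicate.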

[5] = Cytotoxicity against African green monkey Vero assessed as cell viability at 10 ug/ml after 72 hrs by MTT assay (reference value: 100%); assay type: cell-based; conditions: chlorocebus sabaeus, Vero cells; read-out: Activity; procedure, shortened: as §1
[6] = Cytotoxicity against African green monkey Vero assessed as cell viability at 10 ug/ml after 72 hrs by neutral red uptake assay (reference value: 100%); assay type: cell-based; conditions: chlorocebus sabaeus, Vero cells; read-out: Activity; procedure, shortened: as §2
[7] = Selectivity index, ratio of cytotoxic concentration for human HepG2 cells by neutral red uptake assay to MIC for Mycobacterium tuberculosis H37Rv ATCC 27294; assay type: toxicity; conditions: read-out: Selectivity Index
[8] = Selectivity index, ratio of cytotoxic concentration for human HaCaT cells by MTT assay to MIC for Mycobacterium tuberculosis H37Rv ATCC 27294; assay type: toxicity; conditions: read-out: Selectivity Index
[9] = Selectivity index, ratio of cytotoxic concentration for African green monkey Vero cells by MTT assay to MIC for Mycobacterium tuberculosis H37Rv ATCC 27294; assay type: toxicity; conditions: read-out: Selectivity Index
[10] = Selectivity index, ratio of cytotoxic concentration for African green monkey Vero cells by neutral red uptake assay to MIC for Mycobacterium tuberculosis H37Rv ATCC 27294; assay type: toxicity; conditions: read-out: Selectivity Index
[11] = Stability of the compound in PBS containing 10% DMSO at 25 degC measured after 3 hrs by HPLC analysis; assay type: physicochemical; conditions: buffer
[12] = Stability of the compound in PBS containing 10% DMSO at 25 degC measured after 6 hrs by HPLC analysis; assay type: physicochemical; conditions: buffer
[13] = Stability of the compound in PBS containing 10% DMSO at 25 degC measured after 9 hrs by HPLC analysis; assay type: physicochemical; conditions: buffer
[14] = Stability of the compound in PBS containing 10% DMSO at 25 degC measured after 12 hrs by HPLC analysis; assay type: physicochemical; conditions: buffer
[15] = Stability of the compound in PBS containing 10% DMSO at 37 degC measured immediately by HPLC analysis; assay type: physicochemical; conditions: read-out: Stability
[16] = Stability of the compound in PBS containing 10% DMSO at 37 degC measured after 3 hrs by HPLC analysis; assay type: physicochemical; conditions: read-out: Stability
[17] = Stability of the compound in PBS containing 10% DMSO at 37 degC measured after 9 hrs by HPLC analysis; assay type: physicochemical; conditions: PBS containing 10% DMSO; read-out: Stability
[18] = Stability of the compound in PBS containing 10% DMSO at 37 degC measured after 12 hrs by HPLC analysis; assay type: physicochemical; conditions: read-out: Stability
[19] = Stability of the compound in PBS containing 10% DMSO at 37 degC measured after 24 hrs by HPLC analysis; assay type: physicochemical; conditions: PBS containing 10% DMSO; read-out: Stability
[20] = Stability of the compound in PBS containing 10% DMSO at 37 degC measured after 48 hrs by HPLC analysis; assay type: physicochemical; conditions: read-out: Stability
Danio rerio [21] = species on record: Danio rerio; assay: Cardiotoxicity in Zebrafish AB embryos assessed as heart beat rate at 15 uM measured at 2 days post fertilization by stereomicroscopic method (reference value: 128.7 to 146.3 bpm); assay type: organism-based; conditions: in vivo, 48 h
Danio rerio [22] = species on record: Danio rerio; assay: Cardiotoxicity in Zebrafish AB embryos assessed as heart beat rate at 3 uM measured at 2 days post fertilization by stereomicroscopic method (reference value: 128.7 to 146.3 bpm); assay type: organism-based; conditions: in vivo, 48 h
Danio rerio [23] = species on record: Danio rerio; assay: Cardiotoxicity in Zebrafish AB embryos assessed as heart beat rate at 20 uM measured at 2 days post fertilization by stereomicroscopic method (reference value: 128.7 to 146.3 bpm); assay type: organism-based; conditions: in vivo, 48 h
Danio rerio [24] = species on record: Danio rerio; assay: Cardiotoxicity in Zebrafish AB embryos assessed as heart beat rate at 15 uM measured at 5 days post fertilization by stereomicroscopic method (reference value: 148.1 to 158.2 bpm); assay type: organism-based; conditions: in vivo, 120 h
Danio rerio [25] = species on record: Danio rerio; assay: Cardiotoxicity in Zebrafish AB embryos assessed as heart beat rate at 20 uM measured at 5 days post fertilization by stereomicroscopic method (reference value: 148.1 to 158.2 bpm); assay type: organism-based; conditions: in vivo, 120 h
Danio rerio [26] = species on record: Danio rerio; assay: Toxicity in Zebrafish AB embryos assessed as morphological alteration by measuring effect on surface area of eyes at 3 to 20 uM measured at 2 to 5 days post fertilization by stereomicroscopic method; assay type: organism-based; conditions: in vivo
Procedure, shortened: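 AB embryos are treated from 2 hpf to 5 dpf at 3.0, 15.0 and 20.0 µM in fish water with 1% DMSO, at 28 °C. Controls are fish water and 1% DMSO. Larvae are photographed under a stereomicroscope (3×) at 2 and 5 dpf, n = 30. Body length (µm), ocular distance (µm) and eye surface area (µm²) are measured from the images.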

Danio rerio [27] = species on record: Danio rerio; assay: Toxicity in Zebrafish AB embryos assessed as effect on larval survival rate at 3 to 20 uM; assay type: organism-based; conditions: in vivo
Procedure, shortened: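 Wild-type AB zebrafish embryos are exposed from 2 hpf to 5 dpf at 3.0, 15.0 and 20.0 µM in fish water with 1% DMSO, at 28 °C on a 14/10 h light-dark cycle. Controls are fish water alone and 1% DMSO. Survival and hatching are checked daily under a stereomicroscope.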

Compound	Activity (Danio rerio [1])	MIC [2] [µM]	viability at 72 h, 10 ug/ml [3] [%]	viability at 72 h, 10 ug/ml [4] [%]	viability at 72 h, 10 ug/ml [5] [%]	viability at 72 h, 10 ug/ml [6] [%]	selectivity ratio [7]	selectivity ratio [8]	selectivity ratio [9]	selectivity ratio [10]	Stability [11] [%]	Stability [12] [%]	Stability [13] [%]	Stability [14] [%]	remaining at 0 h [15] [%]	remaining at 3 h [16] [%]	remaining at 9 h [17] [%]	remaining at 12 h [18] [%]	remaining at 24 h [19] [%]	remaining at 48 h [20] [%]	also measured
CC1CCCC(NC(=O)CSc2nc3ccccc3c(=O)[nH]2)C1 (stereo unspecified)	Non-Toxic	0.24 (≈ 0.0795 µg/mL)	89	88	89	95	≤ 32	≤ 32	≤ 32	≤ 32	101	102	100	102	100	96	97	100	97	98	Activity (Danio rerio [21]): 151.7 bpm; Activity (Danio rerio [22]): 151.2 bpm; Activity (Danio rerio [23]): 152.2 bpm; Activity (Danio rerio [24]): 157.4 bpm; Activity (Danio rerio [25]): 160.9 bpm; Activity (Danio rerio [26]): Non-Toxic; Activity (Danio rerio [27]): Non-Toxic
O=C(CSc1nc2ccccc2c(=O)[nH]1)NC1CCCCCC1	Non-Toxic	0.48 (≈ 0.159 µg/mL)	99	88	91	94	≤ 32	≤ 32	≤ 32	≤ 32	80	90	91	92	100	81	68	81	66	71	Activity (Danio rerio [21]): 136.5 bpm; Activity (Danio rerio [22]): 139.6 bpm; Activity (Danio rerio [23]): 148.4 bpm; Activity (Danio rerio [24]): 160.4 bpm; Activity (Danio rerio [25]): 153.8 bpm; Activity (Danio rerio [26]): Non-Toxic; Activity (Danio rerio [27]): Non-Toxic
C[C@H]1CC[C@H](NC(=O)CSc2nc3ccccc3c(=O)[nH]2)CC1	Non-Toxic	0.24 (≈ 0.0795 µg/mL)	83	97	88	93	≤ 32	≤ 32	≤ 32	≤ 32	76	67	64	47	100	83	77	70	51	50	Activity (Danio rerio [21]): 134 bpm; Activity (Danio rerio [22]): 135.5 bpm; Activity (Danio rerio [23]): 150.2 bpm; Activity (Danio rerio [24]): 157.4 bpm; Activity (Danio rerio [25]): 153.8 bpm; Activity (Danio rerio [26]): Non-Toxic; Activity (Danio rerio [27]): Non-Toxic
